For data set [1], the system named is HeLa. The data set can be described thus: Antiproliferative activity against HeLa cells in dark. The conditions noted are these: Homo sapiens. It counts as functional, cell-based. Put shortly: (§1)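 HeLa cells (10^5 per well) were grown in F-12 with 10% heat-inactivated FCS at 37 °C in 5% CO2. After 24 h, medium was swapped for phenol-red-free DMEM with compound. For UVA, cells were irradiated after 1 h at 0.789 J cm-2 (365 nm), then the drug medium was replaced with complete F-12 for 24 h. In the dark arm, cells stayed 24 h with compound in complete F-12. IC50 is the concentration giving 50% fewer cells than control.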

Data set [2] relates to HeLa. Kind of data set: Antiproliferative activity against HeLa cells in presence of 0.789 J/cm2 UVA light. The format is functional, cell-based. The settings on record: Homo sapiens, light or radiation study. A digest of the protocol: as §1
The subject of data set [3] is HL-60. The data set can be described thus: Antiproliferative activity against HL60 cells in dark. The format is functional, cell-based. The settings on record: Homo sapiens. A digest of the protocol: (§2)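 HL-60 cells (10^5 per well) were grown in RPMI 1640 with 15% heat-inactivated FCS and antibiotics at 37 °C in 5% CO2. After 24 h, compound was added in complete medium. For the irradiated arm, cells were kept 1 h in the dark, then given 0.789 J cm-2 UVA (365 nm lamps). Cells were incubated a further 24 h and viability read by trypan blue. IC50 is the concentration giving 50% fewer cells than control.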

Data set [4] has as its system HL-60. The data set can be described thus: Antiproliferative activity against HL60 cells in presence of 0.789 J/cm2 UVA light. The settings on record: Homo sapiens, HL-60, light or radiation study. The format is functional, cell-based. A digest of the protocol:
as §2

The species named for data set [5] is Cavia porcellus. The data set can be described thus: Phototoxicity in albino Dunkin-Hartley guinea pig skin assessed as formation of erythema at 0.14 umol/cm2. The format is organism-based, Zone of skin. The conditions noted are these: in vivo, topical_or_ocular. Put shortly:
(§3)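 Depilated albino outbred Dunkin-Hartley guinea pigs received the compound as an ethanol solution applied topically to the skin. Animals were kept 45 min in the dark, then the treated skin was irradiated with 20 kJ m-2 UVA. Erythema was scored after 48 h.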

In data set [6] the test system is Cavia porcellus. The data set can be described thus: Phototoxicity in albino Dunkin-Hartley guinea pig skin assessed as formation of erythema with edema at 0.046 umol/cm2. It counts as organism-based, Zone of skin. The conditions noted are these: in vivo, topical_or_ocular. A digest of the protocol:
as §3

The species entered for data set [7] is Cavia porcellus. The data set can be described thus: Phototoxicity in albino Dunkin-Hartley guinea pig skin assessed as formation of erythema at […]. It counts as organism-based, Zone of skin. The settings on record: in vivo, topical_or_ocular. Put shortly: as §3
For data set [8], the target named is DNA topoisomerase II (Homo sapiens) (UniProt P11388+Q02880). Kind of data set: Inhibition of topoisomerase 2 by ATP-dependent decatenation of kinetoplast DNA. It counts as protein assay. Put shortly:
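Human topoisomerase II (1 U) was incubated with 0.15 µg kinetoplast DNA and compound (1, 2, 4, 8 µM) in 20 µL for 1 h at 37 °C. The reaction was stopped with stop buffer plus proteinase K 50 µg/mL for 30 min at 37 °C. Decatenation was read on a 1% agarose gel with ethidium bromide 0.5 µg/mL in TAE, pH 8.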

Molecules are shown by their SMILES. pIC50: −log10 of the molar value.

As a reminder, the pIC50 is the IC50 on a negative log10 scale, so that one unit is a factor of ten. Take `COc1cc2oc(=O)cc(C)c2c2oc3ccccc3c12`: the pIC50 in the data set with HeLa [1], in the data set with HeLa [2], in the data set on HL-60 [3] and with HL-60 [4] was under 4.70 each time. Besides, the Activity result in the data set filed under Cavia porcellus [5] was “Not Active”.
For the molecule `Cc1cc(=O)oc2cc(OCCCN(C)C)c3c4ccccc4oc3c12`, the pIC50 was 5.46 in the data set on HeLa [1], 8.37 in the data set with HeLa [2], 6.32 with HL-60 [3] and 7.98 in the data set with HL-60 [4]. Also, the Activity result with Cavia porcellus [6] was “Active”; in the data set filed under Cavia porcellus [7] it was “Not Active”. Besides, the inhibition result in data set [8] is “Dose-dependent effect”.
Turning to `Cc1cc(=O)oc2cc(O)c3c4c(oc3c12)CCCC4`, the negative logarithm of the IC50 (pIC50) in the data set with HeLa [1], in the data set with HeLa [2], in the data set with HL-60 [3] and in the data set on HL-60 [4] was under 4.70 each time. Also, the Activity result in the data set filed under Cavia porcellus [5] is on record as “Not Active”.
`Cc1cc(=O)oc2cc(O)c3c4ccccc4oc3c12`: the negative-log IC50 (pIC50) in the data set on HeLa [1], in the data set with HeLa [2], in the data set on HL-60 [3] and in the data set on HL-60 [4] was under 4.70 throughout. Also, in the data set filed under Cavia porcellus [5], the Activity entry is given as “Not Active”.
As to `COc1c2occc2cc2ccc(=O)oc12` [METHOXSALEN], the pIC50 in the data set on HeLa [1] and in the data set on HL-60 [3] was under 4.70 throughout. Further, the result in the data set on Cavia porcellus [6] was Active.
Take `COc1cc2oc(=O)cc(C)c2c2oc3c(c12)CCCC3`: the pIC50 with HeLa [1], in the data set with HeLa [2], in the data set on HL-60 [3] and with HL-60 [4] was under 4.70 throughout. Further, the Activity result in the data set filed under Cavia porcellus [5] is on record as “Not Active”.
`Cc1cc(=O)oc2cc(OCCCN(C)C)c3c4c(oc3c12)CCCC4`: the pIC50 with HeLa [1] is under 4.70; in the data set on HeLa [2], 6.40; in the data set on HL-60 [3], 5.10; with HL-60 [4], 6.21. Moreover, the Activity entry in the data set listed under Cavia porcellus [5] was “Not Active”.

These data come from ChEMBL document CHEMBL1138081, “New furan side tetracyclic allopsoralen derivatives: synthesis and photobiological evaluation” (J Med Chem, 2006).
